Runt-SMMHC FRET: inhibitors of RUNX1 Runt–CBFb-SMMHC binding, primary screen, biochemical, FRET, Cerulean-Runt, Venus-CBFb-SMMHC, uHTS; Runt-related transcription factor 1 (Homo sapiens) + Core-binding factor subunit beta …; Cerulean-Runt/Venus-CBFb-SMMHC FRET ratio 530/480, 1 h; inhibition, % at 20 µM; hit rate 0.74% among 220,000;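 active = mean inhibition across duplicate retests at 20 µM reaching about 50%, limit read from the data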;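 note: inhibitors lower the FRET ratio by blocking Runt binding to CBFb-SMMHC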
Runt-CBFb FRET: inhibitors of RUNX1 Runt–CBFb binding, primary screen, biochemical, FRET, Cerulean-Runt, Venus-CBFb, uHTS. inhibition, % at 20 µM. AID 1496, 2009. Cerulean-Runt/Venus-CBFb FRET ratio 530/480, 1 h. hit rate 0.46% among 220,000. Runt-related transcription factor 1 (Homo sapiens) + Core-binding factor subunit beta …;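 active = inhibition over about 50% at 20 µM in the single-dose screen, limit read from the data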
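Assay system: Cerulean-Runt domain / Medium: Tris 50 mM pH 7.5, KCl, K2SO4, 0.01% BSA / Timing: protein complex preformed 1 h, compound exposure 1 h, room temperature, dark / Measured by: FRET, excitation 422 nm, emission at 530 and 480 nm / Evaluation: loss of energy transfer signal / Control set: 5 µM unlabeled CBFb as full-inhibition high control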
Hck Nef HTS: inhibitors of Nef-activated human Hck kinase, primary screen, biochemical, Z-Lyte FRET, 384-well, Hck-YEEI. hit rate 0.68% among 220,000. Tyrosine-protein kinase HCK (Homo sapiens), P08631. AID 463187, 2010. inhibition, % at 20 µM. Recombinant Hck-YEEI plus Nef, Z-Lyte FRET kinase assay;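 active = Hck-Nef kinase inhibition above about 50%, limit read from the data; inactive = inhibition below that limit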
Target sequence (P08631 whole entry, looked up): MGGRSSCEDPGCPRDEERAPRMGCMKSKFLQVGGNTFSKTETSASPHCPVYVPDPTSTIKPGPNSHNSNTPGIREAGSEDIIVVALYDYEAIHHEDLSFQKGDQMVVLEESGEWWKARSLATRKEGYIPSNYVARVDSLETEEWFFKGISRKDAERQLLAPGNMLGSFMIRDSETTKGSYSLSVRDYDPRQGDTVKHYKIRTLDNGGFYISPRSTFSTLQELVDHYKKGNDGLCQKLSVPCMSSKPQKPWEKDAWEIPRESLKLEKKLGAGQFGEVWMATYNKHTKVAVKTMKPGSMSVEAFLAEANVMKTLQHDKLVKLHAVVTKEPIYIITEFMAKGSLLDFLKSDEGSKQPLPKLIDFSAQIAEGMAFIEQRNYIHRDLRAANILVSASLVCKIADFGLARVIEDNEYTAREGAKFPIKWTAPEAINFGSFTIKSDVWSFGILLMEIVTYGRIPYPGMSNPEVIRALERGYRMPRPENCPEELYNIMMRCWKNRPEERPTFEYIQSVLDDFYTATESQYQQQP
RanGTP-Imp inh: inhibitors of RanGTP-importin-beta interaction, primary screen, biochemical, FRET, CFP-Ran, YFP-importin-beta, homogeneous; cell-free CFP-Ran/YFP-importin-beta FRET ratio; hit rate 1.1% among 300,000; Ran GTPase (GTP-bound) - importin-beta complex; inhibition, % (test concentration not listed);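 active = more than half of the replicate wells show a fall in the fluorescence ratio signal beyond about 16%, limit read from the data, passing the limit was not always enough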
A number is an active result. Shown are actives, neighbours in structure and some others; about 1.7% of the full set was active somewhere.

How did O=S(=O)(Cc1ccccc1)N1CCN(Cc2ccc3c(c2)OCO3)CC1 do in these assays?
Runt-SMMHC FRET: inactive; Runt-CBFb FRET: inactive; Hck Nef HTS: inactive; RanGTP-Imp inh: 159

What do the screens show for `C#CCCOC(=O)N1C2=NC(C(=O)OC)=C(C(=O)OC)[C@@H]3N(Cc4ccccc4)c4ccccc4[C@]23C[C@H]1C(=O)OC`?
Runt-SMMHC FRET: inactive; Runt-CBFb FRET: inactive; Hck Nef HTS: inactive; RanGTP-Imp inh: inconclusive

Results for Cc1c(CN2CCc3c([nH]c4ccccc34)C2CC(C)C)cnn1C (centres undefined) ?
Runt-SMMHC FRET: inactive; Runt-CBFb FRET: inactive; Hck Nef HTS: inactive; RanGTP-Imp inh: 35

Results for COc1cccc(-c2c3c([nH]c(=O)c2C#N)CCc2cc(OC)ccc2-3)c1 ?
Runt-SMMHC FRET: 80; Runt-CBFb FRET: 89; Hck Nef HTS: inactive; RanGTP-Imp inh: 94

Results for COc1ccccc1CCNC(=O)c1cc(-c2ccncc2)nc2ccc(Br)cc12 ?
Runt-SMMHC FRET: inactive; Runt-CBFb FRET: inactive; Hck Nef HTS: 51; RanGTP-Imp inh: inactive

Results for Cc1c(NS(=O)(=O)c2ccccc2)c(=O)n(-c2ccccc2)n1C ?
Runt-SMMHC FRET: inactive; Runt-CBFb FRET: inactive; Hck Nef HTS: inactive; RanGTP-Imp inh: inactive

What do the screens show for `CCCCn1c(=O)nc2n(-c3ccc(C)cc3)c3ccccc3cc-2c1=O`?
Runt-SMMHC FRET: 82.3; Runt-CBFb FRET: 54.3; Hck Nef HTS: inactive; RanGTP-Imp inh: 59.6

How did Nc1cc([N+](=O)[O-])cc2oc(-c3ccccc3)cc12 do in these assays?
RanGTP-Imp inh: inactive

Results for Cc1ccccc1S(=O)(=O)c1cc(C#N)c(=O)[nH]c1N ?
Runt-SMMHC FRET: 134.2; Runt-CBFb FRET: 87.0; Hck Nef HTS: inactive; RanGTP-Imp inh: inactive

What do the screens show for `O=C(Nc1cccs1)NC1CCCC1`?
Runt-SMMHC FRET: inactive; Runt-CBFb FRET: inactive; Hck Nef HTS: inactive; RanGTP-Imp inh: inactive

Results for COc1ccccc1C1CC(c2cccs2)=Nc2ccccc2S1 (centres undefined) ?
Runt-SMMHC FRET: inactive; Runt-CBFb FRET: inactive; Hck Nef HTS: inactive; RanGTP-Imp inh: inactive

How did CN1CCc2c(C#N)c(N3CCCCC3)nc(N3CCOCC3)c2C1 do in these assays?
Hck Nef HTS: inactive; RanGTP-Imp inh: inactive

How did Cc1nc2ccc(NC(=O)N3CCCCC3)cc2nc1C do in these assays?
Runt-SMMHC FRET: inactive; Runt-CBFb FRET: inactive; Hck Nef HTS: inactive; RanGTP-Imp inh: inactive

What do the screens show for `Clc1ccc(/C=C/c2nc3ccccc3[nH]2)cc1`?
Runt-SMMHC FRET: inactive; Runt-CBFb FRET: inactive; Hck Nef HTS: inactive; RanGTP-Imp inh: inactive

Results for N#Cc1c(-c2ccccc2)[nH]c(=O)[nH]c1=O ?
Runt-SMMHC FRET: inactive; Runt-CBFb FRET: inactive; Hck Nef HTS: inactive; RanGTP-Imp inh: inactive

How did COc1c(Br)cc2c(C)c(C(=O)O)oc2c1Br do in these assays?
Runt-SMMHC FRET: inactive; Runt-CBFb FRET: inactive; Hck Nef HTS: inactive; RanGTP-Imp inh: inactive

Results for Cc1cccn2c(=O)c3cc(C(=O)NCCN4CCOCC4)c(=N)n(Cc4ccc(F)cc4)c3nc12 ?
RanGTP-Imp inh: 161.9

How did CSC(=S)N/N=C/c1ccc(N(C)C)cc1 do in these assays?
Runt-SMMHC FRET: 52; Runt-CBFb FRET: inactive; Hck Nef HTS: inactive; RanGTP-Imp inh: inactive

What do the screens show for `COc1ccc(Cl)cc1NC(=O)CSc1nnc(Cc2ccc(C)cc2)c(=O)[nH]1`?
RanGTP-Imp inh: inactive

Results for CCCCOc1ccccc1C(=O)NNC(=S)NC(=O)c1ccccc1[N+](=O)[O-] ?
RanGTP-Imp inh: inactive

What do the screens show for `Oc1csc(Cc2nc(-c3ccccc3F)cs2)n1`?
Runt-SMMHC FRET: inactive; Runt-CBFb FRET: inactive; Hck Nef HTS: inactive; RanGTP-Imp inh: 21

Results for COc1cccc2c1nc(C)c1cc(C)oc12 ?
Runt-SMMHC FRET: inactive; Runt-CBFb FRET: inactive; Hck Nef HTS: inactive; RanGTP-Imp inh: 33

How did CN1CCN(C(=O)c2ccc3c(=O)n(-c4ccc(F)cc4)c(=S)[nH]c3c2)CC1 do in these assays?
Runt-SMMHC FRET: inactive; Runt-CBFb FRET: inactive; Hck Nef HTS: inactive; RanGTP-Imp inh: inactive

What do the screens show for `CC(=O)OCc1nc2ccccc2s1`?
Runt-SMMHC FRET: inactive; Runt-CBFb FRET: inactive; Hck Nef HTS: inactive; RanGTP-Imp inh: inconclusive

What do the screens show for `Cc1ccc(CNc2nc(C)nc3sc4c(c23)CCC4)cc1`?
Runt-SMMHC FRET: inactive; Runt-CBFb FRET: inactive; Hck Nef HTS: inactive; RanGTP-Imp inh: 25

Results for COC(=O)N[C@H](CC(C)=O)c1ccccc1 ?
Runt-SMMHC FRET: inactive; Runt-CBFb FRET: inactive; Hck Nef HTS: inactive; RanGTP-Imp inh: inactive

Results for O=C(c1cc(COc2ccc(F)cc2F)on1)N1CCCC(c2ccccc2)C1 (centres undefined) ?
Runt-SMMHC FRET: inactive; Runt-CBFb FRET: inactive; Hck Nef HTS: inactive; RanGTP-Imp inh: inactive

How did O=c1cc(CSc2nc3ccccc3c(=O)[nH]2)c2ccc(O)cc2o1 do in these assays?
Runt-SMMHC FRET: 52; Runt-CBFb FRET: inactive; Hck Nef HTS: inactive; RanGTP-Imp inh: inactive

How did CCCc1cc(C(=O)Cc2nc3ccccc3s2)c(O)cc1O do in these assays?
Runt-SMMHC FRET: inactive; Hck Nef HTS: inactive; RanGTP-Imp inh: 112

Results for O=C(c1nc2ccccn2c1CN1CCC(Cc2ccccc2)CC1)N1CCCC1 ?
Runt-SMMHC FRET: inactive; Runt-CBFb FRET: inactive; Hck Nef HTS: inactive; RanGTP-Imp inh: inactive

Results for CCN(CCn1cccn1)C(=O)C1CCC(=O)N(CC2CCCCC2)C1 (centres undefined) ?
RanGTP-Imp inh: inactive

What do the screens show for `Cc1ccc(S(=O)(=O)c2cc3c(=O)n4ccccc4nc3n(CCc3ccccc3)c2=N)cc1`?
RanGTP-Imp inh: 64

What do the screens show for `Cc1cccn2c(=O)c3cc(C(=O)NC4CCCCC4)c(=N)n(Cc4ccc(F)cc4)c3nc12`?
RanGTP-Imp inh: inactive

How did COc1ccc(-c2ccc(-c3noc(-c4ccccc4OC)n3)c(OC)n2)cc1 do in these assays?
Runt-SMMHC FRET: inactive; Runt-CBFb FRET: inactive; Hck Nef HTS: inactive; RanGTP-Imp inh: 35

How did CC(C)(C)n1cc(S(=O)(=O)c2ccccc2)[nH]c1=O do in these assays?
Runt-SMMHC FRET: inactive; Runt-CBFb FRET: inactive; Hck Nef HTS: inactive; RanGTP-Imp inh: inactive

What do the screens show for `O=C(c1cnn2ccccc12)N1CCN(C2CCCCC2)CC1`?
Runt-SMMHC FRET: inactive; Runt-CBFb FRET: inactive; Hck Nef HTS: inactive; RanGTP-Imp inh: inactive

Results for CCCCN(CCCC)c1nc2ccccc2nc1NS(=O)(=O)c1ccc(NC(C)=O)cc1 ?
Runt-SMMHC FRET: 70; Runt-CBFb FRET: inactive; Hck Nef HTS: inactive; RanGTP-Imp inh: inactive

What do the screens show for `O=C(CN1CCCCC1)Nc1c2c(nc3ccccc13)N(c1ccccc1)CC2`?
Runt-SMMHC FRET: inactive; Runt-CBFb FRET: inactive; Hck Nef HTS: 91; RanGTP-Imp inh: inactive
